Reference: ChEMBL document CHEMBL4190252, “Synthesis, antitumor activity and CDK1 inhibiton of new thiazole nortopsentin analogues” (Eur J Med Chem, 2017)
Active and inactive are the calls of the source. The rule behind the calls is not given here.

tested on: NCI/ADR-RES; assay: Growth inhibition of human NCI/ADR-RES cells incubated for 48 hrs by sulforhodamine B assay; type: functional; details: not given
In short: (§1)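 NCI full panel screen: five 10-fold dilutions (10^-4–10^-8 M). GI50 is the molar concentration giving 50% inhibition of net cell growth.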

Structure (SMILES) | GI50 [µM]
COCCn1cc(-c2nc(-c3c[nH]c4ncccc34)cs2)c2cc(OC)ccc21 | 3.07

tested on: HT-29; assay: Growth inhibition of human HT-29 cells incubated for 48 hrs by sulforhodamine B assay; type: functional; details: HT-29, 48 h; in short: as §1

Structure (SMILES) | GI50 [µM]
COCCn1cc(-c2nc(-c3c[nH]c4ncccc34)cs2)c2cc(OC)ccc21 | 4.31

tested on: MCF7; assay: Growth inhibition of human MCF7 cells incubated for 48 hrs by sulforhodamine B assay; type: functional; details: MCF7, 48 h; in short: as §1

Structure (SMILES) | GI50 [µM]
COCCn1cc(-c2nc(-c3c[nH]c4ncccc34)cs2)c2cc(OC)ccc21 | 0.05

tested on: SNB-19; assay: Growth inhibition of human SNB19 cells incubated for 48 hrs by sulforhodamine B assay; type: functional; details: SNB-19, 48 h
In short: (§2)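 NCI full-panel human tumour cell screen. Cells were exposed to five 10-fold dilutions from 10^-4 to 10^-8 M. GI50 is the molar concentration giving 50% inhibition of net cell growth, and a mean graph midpoint was calculated across the panel.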

Structure (SMILES) | GI50 [µM]
COCCn1cc(-c2nc(-c3c[nH]c4ncccc34)cs2)c2cc(OC)ccc21 | 9.71

tested on: HOP-62; assay: Growth inhibition of human HOP62 cells incubated for 48 hrs by sulforhodamine B assay; type: functional; details: HOP-62, 48 h; in short: as §1

Structure (SMILES) | GI50 [µM]
COCCn1cc(-c2nc(-c3c[nH]c4ncccc34)cs2)c2cc(OC)ccc21 | 2.12

tested on: IGROV-1; assay: Growth inhibition of human IGROV1 cells incubated for 48 hrs by sulforhodamine B assay; type: functional; details: IGROV-1, 48 h; in short: as §1

Structure (SMILES) | GI50 [µM]
COCCn1cc(-c2nc(-c3c[nH]c4ncccc34)cs2)c2cc(OC)ccc21 | 0.55

tested on: HCT-15; assay: Growth inhibition of human HCT15 cells incubated for 48 hrs by sulforhodamine B assay; type: functional; details: HCT-15, 48 h; in short: as §1

Structure (SMILES) | GI50 [µM]
COCCn1cc(-c2nc(-c3c[nH]c4ncccc34)cs2)c2cc(OC)ccc21 | 2.15

tested on: HCT-116; assay: Growth inhibition of human HCT116 cells incubated for 48 hrs by sulforhodamine B assay; type: functional; details: HCT-116, 48 h; in short: as §1

Structure (SMILES) | GI50 [µM]
COCCn1cc(-c2nc(-c3c[nH]c4ncccc34)cs2)c2cc(OC)ccc21 | 4.55

tested on: MDA-MB-468; assay: Growth inhibition of human MDA-MB-468 cells incubated for 48 hrs by sulforhodamine B assay; type: functional; details: MDA-MB-468, 48 h; in short: as §1

Structure (SMILES) | GI50 [µM]
COCCn1cc(-c2nc(-c3c[nH]c4ncccc34)cs2)c2cc(OC)ccc21 | 0.03

tested on: SK-OV-3; assay: Growth inhibition of human SKOV3 cells incubated for 48 hrs by sulforhodamine B assay; type: functional; details: SK-OV-3, 48 h; in short: as §2

Structure (SMILES) | GI50 [µM]
COCCn1cc(-c2nc(-c3c[nH]c4ncccc34)cs2)c2cc(OC)ccc21 | 3.49

tested on: MCF7; assay: Cell cycle arrest in human MCF7 cells assessed as reduction in accumulation at G0/G1 phase at GI50 concentration after 48 hrs by propidium iodide-staining based flow cytometry; type: functional; details: not given
In short: (§3)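 Cells were trypsinized, washed in cold PBS, and 1 x 10^6 cells stained with 20 µg/ml PI plus 200 µg/ml RNase for 30 min at room temperature in the dark. At least 1x 10^4 cells were analysed by flow cytometry. Mean±SD of three experiments in triplicate.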

Structure (SMILES) | Activity
COCCn1cc(-c2nc(-c3c[nH]c4ncccc34)cs2)c2cc(OC)ccc21 | Active

tested on: SF-268; assay: Growth inhibition of human SF268 cells incubated for 48 hrs by sulforhodamine B assay; type: functional; details: SF-268, 48 h; in short: as §1

Structure (SMILES) | GI50 [µM]
COCCn1cc(-c2nc(-c3c[nH]c4ncccc34)cs2)c2cc(OC)ccc21 | 4.42

tested on: NCI-H23; assay: Growth inhibition of human NCI-H23 cells incubated for 48 hrs by sulforhodamine B assay; type: functional; details: NCI-H23, 48 h; in short: as §1

Structure (SMILES) | GI50 [µM]
COCCn1cc(-c2nc(-c3c[nH]c4ncccc34)cs2)c2cc(OC)ccc21 | 1.63

tested on: Hs-578T; assay: Growth inhibition of human Hs 578T cells incubated for 48 hrs by sulforhodamine B assay; type: functional; details: not given; in short: as §1

Structure (SMILES) | GI50 [µM]
COCCn1cc(-c2nc(-c3c[nH]c4ncccc34)cs2)c2cc(OC)ccc21 | 2.07

tested on: A498; assay: Growth inhibition of human A498 cells incubated for 48 hrs by sulforhodamine B assay; type: functional; details: A498, 48 h; in short: as §1

Structure (SMILES) | GI50 [µM]
COCCn1cc(-c2nc(-c3c[nH]c4ncccc34)cs2)c2cc(OC)ccc21 | 1.87

tested on: Malme-3M; assay: Growth inhibition of human MALME-3M cells incubated for 48 hrs by sulforhodamine B assay; type: functional; details: not given; in short: as §1

Structure (SMILES) | GI50 [µM]
COCCn1cc(-c2nc(-c3c[nH]c4ncccc34)cs2)c2cc(OC)ccc21 | 12.6

tested on: SR; assay: Growth inhibition of human SR cells incubated for 48 hrs by sulforhodamine B assay; type: functional; details: not given; in short: as §2

Structure (SMILES) | GI50 [µM]
COCCn1cc(-c2nc(-c3c[nH]c4ncccc34)cs2)c2cc(OC)ccc21 | 1.28

tested on: OVCAR-5; assay: Growth inhibition of human OVCAR5 cells incubated for 48 hrs by sulforhodamine B assay; type: functional; details: OVCAR-5, 48 h; in short: as §1

Structure (SMILES) | GI50 [µM]
COCCn1cc(-c2nc(-c3c[nH]c4ncccc34)cs2)c2cc(OC)ccc21 | 0.61

tested on: MCF7; assay: Cell cycle arrest in human MCF7 cells assessed as reduction in accumulation at S phase at GI50 concentration after 48 hrs by propidium iodide-staining based flow cytometry; type: functional; details: not given; in short: as §3

Structure (SMILES) | Activity
COCCn1cc(-c2nc(-c3c[nH]c4ncccc34)cs2)c2cc(OC)ccc21 | Active

tested on: U-251; assay: Growth inhibition of human U251 cells incubated for 48 hrs by sulforhodamine B assay; type: functional; details: U-251, 48 h; in short: as §2

Structure (SMILES) | GI50 [µM]
COCCn1cc(-c2nc(-c3c[nH]c4ncccc34)cs2)c2cc(OC)ccc21 | 4.43

tested on: LOX IMVI; assay: Growth inhibition of human LOXIMVI cells incubated for 48 hrs by sulforhodamine B assay; type: functional; details: not given; in short: as §1

Structure (SMILES) | GI50 [µM]
COCCn1cc(-c2nc(-c3c[nH]c4ncccc34)cs2)c2cc(OC)ccc21 | 3.69

tested on: K562; assay: Growth inhibition of human K562 cells incubated for 48 hrs by sulforhodamine B assay; type: functional; details: K562, 48 h; in short: as §1

Structure (SMILES) | GI50 [µM]
COCCn1cc(-c2nc(-c3c[nH]c4ncccc34)cs2)c2cc(OC)ccc21 | 4.79

tested on: NCI-H522; assay: Growth inhibition of human NCI-H522 cells incubated for 48 hrs by sulforhodamine B assay; type: functional; details: NCI-H522, 48 h; in short: as §1

Structure (SMILES) | GI50 [µM]
COCCn1cc(-c2nc(-c3c[nH]c4ncccc34)cs2)c2cc(OC)ccc21 | 5.18

tested on: PC-3; assay: Growth inhibition of human PC3 cells incubated for 48 hrs by sulforhodamine B assay; type: functional; details: PC-3, 48 h; in short: as §1

Structure (SMILES) | GI50 [µM]
COCCn1cc(-c2nc(-c3c[nH]c4ncccc34)cs2)c2cc(OC)ccc21 | 4.22

tested on: OVCAR-8; assay: Growth inhibition of human OVCAR8 cells incubated for 48 hrs by sulforhodamine B assay; type: functional; details: OVCAR-8, 48 h; in short: as §1

Structure (SMILES) | GI50 [µM]
COCCn1cc(-c2nc(-c3c[nH]c4ncccc34)cs2)c2cc(OC)ccc21 | 4.11

tested on: 786-0; assay: Growth inhibition of human 786-0 cells incubated for 48 hrs by sulforhodamine B assay; type: functional; details: 786-0, 48 h; in short: as §1

Structure (SMILES) | GI50 [µM]
COCCn1cc(-c2nc(-c3c[nH]c4ncccc34)cs2)c2cc(OC)ccc21 | 3.44

tested on: A549; assay: Growth inhibition of human A549/ATCC cells incubated for 48 hrs by sulforhodamine B assay; type: functional; details: A549, 48 h; in short: as §1

Structure (SMILES) | GI50 [µM]
COCCn1cc(-c2nc(-c3c[nH]c4ncccc34)cs2)c2cc(OC)ccc21 | 4.41

tested on: Panel NCI-60 (60 carcinoma cell lines); assay: Growth inhibition of human NCI60 cells at 10^-5 M incubated for 48 hrs by sulforhodamine B assay; type: functional, cell-based; details: not given

Structure (SMILES) | growth inhibition (GI)
COCCn1cc(-c2nc(-c3c[nH]c4ncccc34)cs2)c2cc(OC)ccc21 | Active

tested on: BT-549; assay: Growth inhibition of human BT549 cells incubated for 48 hrs by sulforhodamine B assay; type: functional; details: BT-549, 48 h; in short: as §1

Structure (SMILES) | GI50 [µM]
COCCn1cc(-c2nc(-c3c[nH]c4ncccc34)cs2)c2cc(OC)ccc21 | 2.38

tested on: SN12C; assay: Growth inhibition of human SN12C cells incubated for 48 hrs by sulforhodamine B assay; type: functional; details: not given; in short: as §2

Structure (SMILES) | GI50 [µM]
COCCn1cc(-c2nc(-c3c[nH]c4ncccc34)cs2)c2cc(OC)ccc21 | 5.51

tested on: COLO 205; assay: Growth inhibition of human COLO205 cells incubated for 48 hrs by sulforhodamine B assay; type: functional; details: COLO 205, 48 h; in short: as §1

Structure (SMILES) | GI50 [µM]
COCCn1cc(-c2nc(-c3c[nH]c4ncccc34)cs2)c2cc(OC)ccc21 | 5.03

tested on: HOP-92; assay: Growth inhibition of human HOP92 cells incubated for 48 hrs by sulforhodamine B assay; type: functional; details: HOP-92, 48 h; in short: as §1

Structure (SMILES) | GI50 [µM]
COCCn1cc(-c2nc(-c3c[nH]c4ncccc34)cs2)c2cc(OC)ccc21 | 0.99

tested on: ACHN; assay: Growth inhibition of human ACHN cells incubated for 48 hrs by sulforhodamine B assay; type: functional; details: not given; in short: as §1

Structure (SMILES) | GI50 [µM]
COCCn1cc(-c2nc(-c3c[nH]c4ncccc34)cs2)c2cc(OC)ccc21 | 3.08

tested on: UACC-257; assay: Growth inhibition of human UACC257 cells incubated for 48 hrs by sulforhodamine B assay; type: functional; details: UACC-257, 48 h; in short: as §2

Structure (SMILES) | GI50 [µM]
COCCn1cc(-c2nc(-c3c[nH]c4ncccc34)cs2)c2cc(OC)ccc21 | 4.26

tested on: SF-295; assay: Growth inhibition of human SF295 cells incubated for 48 hrs by sulforhodamine B assay; type: functional; details: SF-295, 48 h; in short: as §1

Structure (SMILES) | GI50 [µM]
COCCn1cc(-c2nc(-c3c[nH]c4ncccc34)cs2)c2cc(OC)ccc21 | 2.7

tested on: UACC-62; assay: Growth inhibition of human UACC62 cells incubated for 48 hrs by sulforhodamine B assay; type: functional; details: UACC-62, 48 h; in short: as §2

Structure (SMILES) | GI50 [µM]
COCCn1cc(-c2nc(-c3c[nH]c4ncccc34)cs2)c2cc(OC)ccc21 | 5.98

tested on: KM12; assay: Growth inhibition of human KM12 cells incubated for 48 hrs by sulforhodamine B assay; type: functional; details: KM12, 48 h; in short: as §1

Structure (SMILES) | GI50 [µM]
COCCn1cc(-c2nc(-c3c[nH]c4ncccc34)cs2)c2cc(OC)ccc21 | 0.16

tested on: HCC 2998; assay: Growth inhibition of human HCC2998 cells incubated for 48 hrs by sulforhodamine B assay; type: functional; details: HCC 2998, 48 h; in short: as §1

Structure (SMILES) | GI50 [µM]
COCCn1cc(-c2nc(-c3c[nH]c4ncccc34)cs2)c2cc(OC)ccc21 | 4.81
